Bioassay records from PubChem BioAssay.
CAL PDZ FP-1: blocks peptide binding to the human CAL PDZ domain. Q9HD26. AID 602252. hit rate 0.92% among 300,000. inhibition, % at 24.9 µM. purified CAL PDZ, TMR-peptide fluorescence polarization, 1 h;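 active = mean inhibition of at least 30% with at least half of replicates also reaching 30%; inconclusive = no clear call, values can overlap the other calls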;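 also: 0% = DMSO neutral control and 100% = excess unlabeled competitor peptide PRC23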
NTR1 agonist: activates human neurotensin receptor 1; NTR1-U2OS beta-arrestin-GFP spot imaging, agonist mode; activation, % at 20 µM; hit rate 0.17% among 330,000; AID 493036;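 active = activation at or above 40% of the spot to cytoplasm intensity ratio, with at least 20 cells analyzed; inconclusive = wells under 20 cells, flagged as cytotoxic or low count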;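 also: 0% = DMSO without peptide and 100% = 100 nM NTR1 peptide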
PKA-R2B act: PKA-R2B complex activation; P22694+P31323; PKA-R2B holoenzyme dissociation, Cy5-IP20 fluorescence polarization; R2B truncated from residue 108, S112A mutant; 0% DMSO only, 100% 113 µM cGMP; activation, % at 11.4 µM; hit rate 0.079% among 340,000;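 active = activation above a cutoff set at the mean over all compounds plus 3 SD, cut at about 18% in these data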;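 also: higher means more holoenzyme dissociation and a rise in polarization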
PKA-R1A activ: activates the PKA-R1A holoenzyme complex | P00514+P68181 | PKA-R1A dissociation, Cy5-IP20 fluorescence polarization; scaled: DMSO 0%, 113 µM cGMP 100% | activation, % at 11.4 µM | hit rate 0.083% among 340,000;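 active = percent activation above the mean of all tested compounds plus 3 SD, cut at about 19% in these data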;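 also: higher means more PKAc released from R1A so a rise in polarization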
CAL PDZ FP-2: inhibitors of human CAL PDZ peptide binding; Q9HD26; purified CAL PDZ, TMR-peptide fluorescence polarization, 1 h; inhibition, % at 20 µM; hit rate 0.02% among 330,000; AID 504414;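 active = highest replicate inhibition of at least 40%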;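 also: plate controls were DMSO neutral control wells for no effect and unlabeled competitor peptide control wells for full effect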
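Material – purified CerCALP PDZ construct · Detection – FP readout, S and P plane fluorescence · Measure – percent inhibition from loss of millipolarization · Controls – unlabelled peptide for full inhibition, DMSO wells as neutral · Probe or stimulus – TMR-labelled reporter peptide T*-PRC34 bound in PDZ groove · Times – 1 h at RT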
dFosB act-1: mouse delta FosB homodimer activation. purified delta FosB, TAMRA-CDK5 oligo fluorescence polarization; percent of positive-control signal above neutral wells. activation, % at 25 µM. hit rate 0.99% among 340,000. AID 493131;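 active = mean activation above about 17%, with every replicate also reaching it, limit read from the data, passing the limit was not always enough; inconclusive = only one of the two conditions met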
Target sequence (P13346 whole entry, looked up): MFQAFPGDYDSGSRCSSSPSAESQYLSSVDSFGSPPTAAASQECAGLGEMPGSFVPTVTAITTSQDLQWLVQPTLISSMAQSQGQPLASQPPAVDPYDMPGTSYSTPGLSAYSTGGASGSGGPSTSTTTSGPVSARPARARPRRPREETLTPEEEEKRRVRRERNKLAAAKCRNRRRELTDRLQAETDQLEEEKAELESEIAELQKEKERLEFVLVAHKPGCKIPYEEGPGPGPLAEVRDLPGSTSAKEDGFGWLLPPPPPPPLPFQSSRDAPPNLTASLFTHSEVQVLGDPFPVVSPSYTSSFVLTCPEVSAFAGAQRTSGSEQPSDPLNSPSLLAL
dFosB act-2: delta FosB (mouse) homodimer activation. shares compounds with dFosB act-1. purified delta FosB, TAMRA-CDK5 oligo fluorescence polarization; normalised: neutral wells 0, positive control 100. activation, % at 24.9 µM. 2,400 tested, under 10 active;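 active = highest replicate activation at or above 34% and every replicate reaching that threshold; inconclusive = meets only one of the two criteria; inactive = meets neither criterion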;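 also: higher polarization means more probe DNA bound by delta FosB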
* hit, by the source's call; ? = inconclusive; · = not tested or not shown. Most compounds without a hit are left out; they make up all but 2% or so of the library.

SMILES	CAL PDZ FP-1	NTR1 agonist	PKA-R2B act	PKA-R1A activ	CAL PDZ FP-2	dFosB act-1	dFosB act-2
C=C(C(=O)c1ccccc1)C(C)C(=C)C(=O)c1ccccc1	-2.8	·	-6.1	-4.6	-1.9	-3.0	·
Cc1cc(SCc2ccc(Cl)cc2)nc(=O)[nH]1	-3.6	1.2	-0.9	-10.9	-1.1	-4.1	·
COc1ccc(CCNC(=O)C2CCN(C(=O)c3ccc(Br)cc3)CC2)cc1OC	-8.4	2.6	3.6	1.1	-0.1	-4.6	·
CCCCn1nc(C(=O)N(CC(C)C)c2c(N)n(CCCC)c(=O)[nH]c2=O)c2ccccc2c1=O	-2.1	-0.4	-5.2	1.8	-2.0	-6.3	·
Cc1cc(NC(=S)N(CCN2CCCCC2)Cc2ccco2)ccc1Cl	6.5	3.8	6.0	9.7	-0.1	-9.4	·
COc1ccc2c(c1)c(=O)c(C(=O)c1ccc(F)cc1)cn2CC(=O)Nc1ccc(F)cc1	·	11.3	1.1	-1.0	-1.1	20.2*	-2.7
COc1ccc(NC(=O)Cn2nc(C(=O)O)c3ccccc3c2=O)cc1Cl	2.8	-1.0	-3.9	-4.4	-3.4	92.7*	4.2
CC(C)NC(=O)c1cc(-c2ccc(Br)cc2)on1	·	0.7	-4.8	-7.1	-2.5	6.6	·
O=C(NCC(=O)N1CCN(C(c2ccccc2)c2ccccc2)CC1)c1ccccc1F	-0.9	1.5	-8.8	6.8	-2.2	-7.5	·
COc1cccc(CNC(=O)C(C)n2ccc3cc(S(=O)(=O)N4CCCCCC4)ccc32)c1 (centres undefined)	-6.6	-0.8	4.4	-4.2	-1.0	-14.2	·
O=C(CSc1ccc(-c2ccncc2)nn1)N1CCCC1	0.9	0.0	-4.2	-5.5	0.0	-10.5	·
Nc1c(C(=O)NCc2cccs2)nnn1CC(=O)Nc1cccc(Cl)c1	-5.8	-1.4	-4.2	2.1	-2.7	20.8*	-2.3
Cc1ccc(NC(=O)C2CC(=O)N/C(=N/N=C/c3ccco3)S2)cc1 (centres undefined)	-5.8	2.0	-8.9	-3.2	0.2	4.8	·
NC(=O)c1nsc(C(=O)N(c2cccc(O)c2)C(C(=O)NC2CCCC2)c2ccc(Cl)cc2)c1N (centres undefined)	·	7.1	-14.8	2.2	-1.3	71.2*	0.9
COc1ccc(OC)c(/C=N/NC(=O)CSc2cc(C)nc3c(OC)cccc23)c1	-5.8	1.6	·	·	-1.1	37.2*	5.0
COc1ccccc1-c1cc(C(=O)N2CCN(S(=O)(=O)c3ccc(C)cc3)CC2)[nH]n1	-1.4	-2.8	-7.0	-15.0	1.3	4.0	·
COc1ccccc1OCCNC(=O)c1cccc(S(=O)(=O)NCc2ccccc2)c1	-1.1	-1.8	-3.8	0.3	-0.1	-4.6	·
CCOc1cc(/C=C(/C#N)c2nc3ccccc3[nH]2)ccc1Oc1ccc([N+](=O)[O-])cn1	-11.3	3.8	-8.8	-1.1	-2.3	49.6*	6.6
Cc1ccc(NC(=O)CSc2nncn2-c2ccccn2)cc1Cl	-1.0	2.9	-0.8	-6.9	0.5	25.6*	-4.0
CCOc1ccc(CCNC(=O)c2nnn(CC(=O)Nc3c(C)cc(C)cc3C)c2N)cc1OCC	0.8	0.8	3.5	-6.8	-1.7	28.7*	2.2
CCOc1ccccc1N(CC(=O)Nc1ccc(S(=O)(=O)N2CCOCC2)cc1)S(=O)(=O)c1ccccc1	-3.2	0.7	-5.4	-0.8	0.4	52.9*	0.3
COCC(=O)N(Cc1cc2cc(OC)ccc2[nH]c1=O)c1ccccc1	-0.1	0.1	-0.4	0.1	-0.9	2.0	·
O=C1CC(C(=O)Nc2ccc(F)cc2)S/C(=N\N=C\c2ccco2)N1 (centres undefined)	-4.6	1.2	-2.7	-19.6	-0.8	32.7*	2.9
CN(C)CCCN(C(=O)c1ccc(S(=O)(=O)N(C)C2CCCCC2)cc1)c1nc2ccc(Br)cc2s1	-8.4	14.9	1.2	-2.5	-2.2	22.5*	-0.2
CCN1C(=O)[C@H]2[C@@H](c3ccc(C(F)(F)F)cc3)N[C@]3(CCCN(Cc4ccccc4)C3=O)[C@H]2C1=O	·	·	-5.0	-0.8	·	·	·
SMILES	CAL PDZ FP-1	NTR1 agonist	PKA-R2B act	PKA-R1A activ	CAL PDZ FP-2	dFosB act-1	dFosB act-2
CCCCOc1ccccc1NC(=O)Cn1c(-c2nonc2N)nc2ccccc21	0.1	1.4	2.3	-1.4	-0.8	73.6*	2.0
Cc1ccc(C)c(OCc2cc(C(=O)NC3CCN(Cc4ccccc4)CC3)no2)c1	0.5	3.9	-4.8	-1.8	-2.1	21.9*	3.5
COc1ccc(-c2nnn(CC(=O)Nc3sc4c(c3C#N)CCCC4)n2)cc1	-3.6	0.9	-1.4	-5.1	-0.4	26.5*	1.3
Cc1cc(C)c(S(=O)(=O)N2CCc3ccccc32)c(C)c1	-5.8	2.5	-4.7	-0.4	-1.6	26.8*	1.9
C[C@H](CO)N1C[C@H](C)[C@@H](CN(C)C(=O)Nc2ccc(C(F)(F)F)cc2)Oc2c(NC(=O)Cc3ccccc3)cccc2C1=O	-4.0	-0.9	-3.7	-1.4	-0.7	-2.6	·
O=C(Nc1nnc(SCc2ccc(F)cc2)s1)c1ccccn1	-1.3	13.2	-4.3	-1.9	-0.4	-4.0	·
O=C(NCCCCc1ccccc1)c1cccc(NC(=O)C2CCCC2)c1	-5.2	·	-7.3	-9.5	-0.4	-6.1	·
CN(c1ccccc1)S(=O)(=O)c1nnc(NC(=O)COc2ccccc2)s1	-3.8	1.4	9.4	-4.0	-2.0	19.8*	0.0
CSc1nc2ccc(NC(=O)c3ccc(F)c(F)c3)cc2s1	-1.3	1.2	-4.5	-4.9	-3.0	-8.0	·
O=C(N/N=C/c1ccc(F)cc1)c1cc(-c2ccc3c(c2)OCO3)n[nH]1	-0.5	0.6	7.3	-1.9	0.5	29.0*	-2.5
O=c1cc(CSc2nnnn2-c2ccccc2)nc(Nc2ccc(F)cc2)[nH]1	-3.1	11.6	13.1	6.9	-1.8	25.7*	-7.4
N#Cc1c(SCC(=O)Nc2ccccc2)nsc1SCC(=O)Nc1ccccc1	3.4	6.6	1.4	0.7	0.1	24.7*	-0.3
O=C(O)CCN(Cc1ccccc1)S(=O)(=O)c1ccc(Cl)cc1F	-0.7	1.9	0.6	10.5	0.2	1.1	·
O=C1C=CC2(O[C@H](c3ccccc3)[C@@H](c3ccccc3)O2)[C@H](Sc2ccccc2O)C1	-2.1	·	0.4	-5.6	0.0	-13.2	·
CCOC(=O)c1sc(NC(=O)CCc2ccc(OC)cc2)nc1C	-2.3	0.0	0.5	5.4	-2.5	25.2*	0.5
